Measured values pooled from the literature.
Protocols differ between the studies behind these lines.
Target: D(2) dopamine receptor (DRD2, Homo sapiens, UniProt P14416)

Compound	assay	test system	conditions	measurement	value
Cc1cc(Nc2nccc(C)n2)cc(-c2cnc([C@@]3(O)CC[C@H](C(=O)O)C(C)(C)C3)s2)c1	ligand displacement		10 µM	inhibition	-3.52%
O=C1c2ccccc2CCN1CCCCN1CCN(c2cccc(Cl)c2Cl)CC1	ligand displacement, radioligand		10 µM	inhibition	99.3%
NS(=O)(=O)c1ccc(CCNCc2ccc(OCc3cccs3)cc2)cc1	enzyme activity, inhibitor		10 µM	inhibition	23.9%
CS(=O)(=O)c1cc(C2(NC(=O)c3cncc4c3cnn4-c3ccc(F)cc3)CC2)ccn1	cell-free assay		10 µM	inhibition	6.62%
Clc1cncc(OC[C@@H]2CN(CCN3CCc4ccccc43)CCO2)c1	ligand displacement, radioligand		10 µM	inhibition	60%
Cc1cc(NC(=O)c2cccc(S(F)(F)(F)(F)F)c2)cc(-n2ccn3nc(-c4cccnc4)cc23)c1	ligand displacement, radioligand		10 µM	inhibition	12.3%
O=C1C2CCCN2C(=O)N1CCCCN1CCN(c2cccc(Cl)c2)CC1 (stereo not shown)	enzyme activity, inhibitor		10 µM	inhibition	65.4%
COc1ccccc1N1CCN(CCCCN2CCc3ccccc3C2=O)CC1	ligand displacement, radioligand		10 µM	inhibition	97.5%
O=C(c1ccccc1Cl)N1CCN(CCNc2cc(=O)oc3ccccc23)CC1	enzyme activity, inhibitor		10 µM	inhibition	31.2%
CC(=O)C1=C(C)N(c2cccc(C(F)(F)F)c2)C(=O)N[C@H]1c1ccc(C#N)nc1	ligand displacement		10 µM	inhibition	-1.53%
CNc1nc2cc(OCCCCN3CCN(c4cccc5ccc(C)nc45)CC3)ccc2s1	β-arrestin recruitment, agonist	HTLA		Emax	< 20%
O=C(CN1CCN(c2ccc(F)cc2)CC1)Nc1cc(Cl)cc(Cl)c1	enzyme activity, inhibitor		10 µM	inhibition	13.6%
Cn1nc(C(=O)NCc2ccc(C(=O)O)cc2)cc1-c1ccc2[nH]ccc2c1	ligand displacement		10 µM	inhibition	-14.4%
Nc1nonc1C(=O)NCCNCc1cccc(OCc2ccccc2F)c1	enzyme activity, inhibitor		10 µM	inhibition	6.52%
CCC(=NO)C(C)=Cc1ccc(F)c(C)c1	ligand displacement		10 µM	inhibition	-6.57%
CCc1ccc(N2CCN(CC(O)COc3ccc(C(C)=O)cc3OC)CC2)cc1 (stereo not shown)	enzyme activity, inhibitor		10 µM	inhibition	11.2%
CC(=O)Nc1c(C(C)=O)c(=O)n(C)c2nc(-c3ccc(Cl)cc3Cl)c(-c3ccc(Cl)cc3)cc12	cell-free assay		10 µM	inhibition	5.73%
O=C(CN1CCO[C@H](COc2cccnc2)C1)N1CCc2ccccc21	ligand displacement, radioligand		10 µM	inhibition	9.9%
O=C(CCCN1CCC(O)(c2ccc(Br)cc2)CC1)c1ccc(F)cc1	binding			kon	2.67e+06 M⁻¹ s⁻¹
Cc1ccc(OC[C@@H]2CN(CCN3CCc4ccccc43)CCO2)cn1	ligand displacement, radioligand		10 µM	inhibition	18.8%
Cc1cccc(N2CCN(CC(O)COc3ccc4ccccc4c3)CC2)c1C (stereo not shown)	enzyme activity, inhibitor		10 µM	inhibition	24.4%
COc1ccc2c(c1)CN(CCCN1CCN(c3ccccc3OC)CC1)C2=O	ligand displacement, radioligand		10 µM	inhibition	82.1%
Cc1cc(C)cc(NC(=O)CN2CCN(C(=O)c3ccco3)CC2)c1	enzyme activity, inhibitor		10 µM	inhibition	8.3%
CO[C@H]1CC[C@H](CNc2ccc(S(=O)(=O)NC(=O)c3ccc(N4CCN(CC5=C(c6ccc(Cl)cc6)CC(C)(C)CC5)CC4)cc3Oc3cnc4[nH]ccc4c3)cc2[N+](=O)[O-])CC1	ligand displacement		10 µM	inhibition	-24%
COc1cccc(OC[C@H]2CN(CCN3CCc4ccccc43)CCO2)c1	ligand displacement, radioligand		10 µM	inhibition	31.5%
